According to ChEMBL document CHEMBL1123797, “Antianaphylactic benzophenones and related compounds” (1987):

Experiments:
Cavia porcellus [1] = species on record: Cavia porcellus; experiment: Inhibition of slow reacting substance of anaphylaxis (SRS-A) release from sensitized guinea pig chopped lung upon antigen challenge.; type: functional
Summary of the method: (§1)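 Guinea pigs sensitized to ovalbumin; lungs taken 3 weeks later, perfused with Tyrode, chopped into 0.5-mm cubes. 100-mg aliquots in Tyrode were preincubated 5 min at 37 °C, then compound or Tyrode and ovalbumin (5 mg in 0.1 mL) were added. Incubation was 15 min at 37 °C with rocking, and supernatant was bioassayed. Unchallenged control gave spontaneous release. Values are % inhibition, mean of ≥4 samples; Student's t-test.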

Cavia porcellus [2] = experiment: Mean collapse time after pretreatment with compound and mepyramine divided by mean collapse time of mepyramine-dosed control animals at 50 mg/kg po dose; type: functional
Summary of the method: (§2)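 Modified Herxheimer test in conscious sensitized guinea pigs, 4-5 per group. Compound was given orally at 25, 50 or 100 mg/kg 2 or 4 h before antigen challenge. Some groups also received mepyramine 0.5 mg/kg sc 0.5 h before challenge. D = mean collapse time of treated/untreated controls; M+D = mean collapse time of compound+mepyramine/mepyramine-dosed controls.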

Homo sapiens [3] = species on record: Homo sapiens; experiment: Inhibition of Slow reacting substance of anaphylaxis (SRS-A) mediator release form passively sensitized human lung upon antigen challenge at 1 ug/mL dose; type: functional
Summary of the method: (§3)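 Healthy human lung from carcinoma surgery was chopped into 0.5-mm cubes and passively sensitized 18 h at 18 °C with atopic serum from cocksfoot-pollen-allergic patients. Tissue was preincubated 5 min with compound, challenged with pollen extract (0.1 mL, 1000 noon units) and incubated as for guinea pig lung. Supernatant was bioassayed on guinea pig ileum, with mepyramine-treated (0.4 μg/mL) ileum for SRS-A. Values are % inhibition of mediator release.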

Cavia porcellus [4] = experiment: Mean collapse time after pretreatment with compound and mepyramine divided by mean collapse time of mepyramine-dosed control animals at 25 mg/kg po dose; type: functional; summary of the method: as §2
Homo sapiens [5] = species on record: Homo sapiens; experiment: Inhibition of Slow reacting substance of anaphylaxis (SRS-A) mediator release form passively sensitized human lung upon antigen challenge at 10 ug/mL dose; type: functional; summary of the method: as §3
Homo sapiens [6] = species on record: Homo sapiens; experiment: Inhibition of Histamine mediator release form passively sensitized human lung upon antigen challenge at 1 ug/mL dose; type: functional; summary of the method: as §3
Cavia porcellus [7] = experiment: Time of dosing of compound before antigen challenge in conscious sensitized guinea pig at 50 mg/kg po dose; type: functional; summary of the method: as §2
Cavia porcellus [8] = species on record: Cavia porcellus; experiment: Inhibition of slow reacting substance of anaphylaxis (SRS-A) release from sensitized guinea pig chopped lung upon antigen challenge at 10 ug/mL; type: functional; summary of the method: as §1
Cavia porcellus [9] = experiment: Time of dosing of compound before antigen challenge in conscious sensitized guinea pig at 25 mg/kg po dose; type: functional; summary of the method: as §2
Cavia porcellus [10] = experiment: Mean collapse time after pretreatment with compound divided by mean collapse time of untreated control animals at 25 mg/kg po dose; type: functional; summary of the method: as §2
Homo sapiens [11] = species on record: Homo sapiens; experiment: Inhibition of Histamine mediator release form passively sensitized human lung upon antigen challenge at 10 ug/mL dose; type: functional; summary of the method: as §3
Cavia porcellus [12] = experiment: Mean collapse time after pretreatment with compound divided by mean collapse time of untreated control animals at 50 mg/kg po dose; type: functional; summary of the method: as §2
Cavia porcellus [13] = species on record: Cavia porcellus; experiment: Inhibition of histamine release from sensitized guinea pig chopped lung upon antigen challenge at 10 ug/mL.; type: functional; summary of the method: as §1
Cavia porcellus [14] = experiment: Mean collapse time after pretreatment with compound divided by mean collapse time of untreated control animals at 100 mg/kg po dose; type: functional; summary of the method: as §2
Cavia porcellus [15] = experiment: Effect on bronchospasm in conscious sensitized guinea pig upon antigen challenge (herxheimer) at 25 mg/kg po dose; type: functional, Bronchiole; summary of the method: as §2
Cavia porcellus [16] = experiment: Mean collapse time after pretreatment with compound and mepyramine divided by mean collapse time of mepyramine-dosed control animals at 100 mg/kg po dose; type: functional; summary of the method: as §2
Cavia porcellus [17] = experiment: Time of dosing of compound before antigen challenge in conscious sensitized guinea pig at 100 mg/kg po dose; type: functional; summary of the method: as §2
Homo sapiens [18] = species on record: Homo sapiens; experiment: Inhibition of Slow reacting substance of anaphylaxis (SRS-A) mediator release form passively sensitized human lung upon antigen challenge at 10(ug/mL) dose:; type: functional; summary of the method: as §3
Homo sapiens [19] = species on record: Homo sapiens; experiment: Inhibition of Histamine mediator release form passively sensitized human lung upon antigen challenge at 10(ug/mL) dose:; type: functional; summary of the method: as §3
Cavia porcellus [20] = species on record: Cavia porcellus; experiment: Compound was tested for the inhibition of histamine release from sensitized guinea pig chopped lung upon antigen challenge at 10 ug/mL; type: functional; summary of the method: as §1
Cavia porcellus [21] = experiment: Mean collapse time after pretreatment with compound divided by mean collapse time of untreated control animals at 2 mg/kg po dose; type: functional
Cavia porcellus [22] = experiment: Mean collapse time after pretreatment with compound and mepyramine divided by mean collapse time of mepyramine-dosed control animals at 2 mg/kg po dose; type: functional
Cavia porcellus [23] = experiment: Time of dosing of compound before antigen challenge in conscious sensitized guinea pig at 2 mg/kg po dose; type: functional

Compound | Activity (Cavia porcellus [2]) | Inhibition (Homo sapiens [3]) [%] | Activity (Cavia porcellus [4]) | Inhibition (Homo sapiens [5]) [%] | Inhibition (Homo sapiens [6]) [%] | Time (Cavia porcellus [7]; dose 50 mg/kg) [h] | Inhibition (Cavia porcellus [8]) [%] | Activity (Cavia porcellus [10]) | Inhibition (Homo sapiens [11]) [%] | Activity (Cavia porcellus [12]) | Inhibition (Cavia porcellus [13]) [%] | other results
CCc1ccc(O)c(S(=O)(=O)c2ccc(Cl)cc2)c1 | – | – | – | – | – | – | – | – | – | – | – | Inhibition (Cavia porcellus [1]): 19%
CCc1ccc(O)c([S+]([O-])c2ccc(Cl)cc2)c1 (centres undefined) | 1.7 | 69 | 1.7 | 99 | 0 | 2 | 48 | 1.3 | 31 | 1 | 26 | Time (Cavia porcellus [9]): 4 h
CCc1ccc(O)c(C(=O)c2ccc(Cl)cc2)c1 | – | 74 | 2.7 | 100 | 0 | – | 51 | 0.8 | 0 | – | 3 | Activity (Cavia porcellus [14]): 1.4; Time of dosing before antigen challenge. (Cavia porcellus [15]): 4 h; Activity (Cavia porcellus [16]): 1.8; Time (Cavia porcellus [17]): 2 h
CCc1ccc(O)c(C(=O)c2cccs2)c1 | 1.6 | 55 | – | 67 | 0 | 2 | 59 | – | 0 | 0.7 | 0 | –
CCc1ccc(C(=O)c2ccc(F)cc2)c(O)c1 | 2.8 | – | – | – | – | – | 5 | – | – | 1.3 | – | Activity (Cavia porcellus [14]): 1.2; Activity (Cavia porcellus [16]): 2.3; Time (Cavia porcellus [17]): 2 h
C=C(c1ccc(C)cc1)c1cc(CC)ccc1O | 3.5 | – | – | – | – | – | 0 | – | – | 1 | – | Inhibition (Homo sapiens [18]): 84%; Inhibition (Homo sapiens [19]): 0%
CCc1ccc(OC)c(C(O)c2ccc(Cl)cc2)c1 (centres undefined) | – | – | 2.7 | – | – | – | 14 | 0.8 | – | – | – | Time (Cavia porcellus [7]; dose 25 mg/kg, in the assay text read “at 25 mg/kg po dose” for “at 50 mg/kg po dose”): 2 h
CCc1ccc(O)c(S(=O)(=O)c2ccccc2)c1 | – | – | – | – | – | – | – | – | – | – | – | Inhibition (Cavia porcellus [1]): 0%
CCc1ccc(O)c(C(=O)c2ccsc2)c1 | 2.3 | – | – | – | – | 2 | 26 | – | – | 0.8 | – | Inhibition (Cavia porcellus [20]): 37%
CN1CCC(=C2c3ccccc3CC(=O)c3sccc32)CC1 [KETOTIFEN] | – | 51 | – | 100 | 0 | – | 38 | – | 23 | – | 37 | Activity (Cavia porcellus [21]): 4.2; Activity (Cavia porcellus [22]): 3.1; Time (Cavia porcellus [23]): 2 h
